For 12 compounds, Activity, pA2 and Time results are on record in ChEMBL document CHEMBL1641514, “Drug metabolism-based design, synthesis, and bioactivities of 1-(2,6-dimethylphenoxy)-2-(3,4-dimethoxyphenylethylamino)propane hydrochloride (DDPH) analogs as α₁-adrenoceptors antagonists” (Bioorg Med Chem, 2011).

SMILES strings stand for the structures.

Experiment [1] deals with Rattus norvegicus. As to the kind of experiment: Antihypertensive activity in Sprague-Dawley rat assessed as change in heart rate at 5 mg/kg, iv.
For experiment [2], the target named is T1, Adrenergic receptor alpha-1 (Rattus norvegicus, UniProt P15823+P23944+P43140).
T1 sequence (P15823 whole entry): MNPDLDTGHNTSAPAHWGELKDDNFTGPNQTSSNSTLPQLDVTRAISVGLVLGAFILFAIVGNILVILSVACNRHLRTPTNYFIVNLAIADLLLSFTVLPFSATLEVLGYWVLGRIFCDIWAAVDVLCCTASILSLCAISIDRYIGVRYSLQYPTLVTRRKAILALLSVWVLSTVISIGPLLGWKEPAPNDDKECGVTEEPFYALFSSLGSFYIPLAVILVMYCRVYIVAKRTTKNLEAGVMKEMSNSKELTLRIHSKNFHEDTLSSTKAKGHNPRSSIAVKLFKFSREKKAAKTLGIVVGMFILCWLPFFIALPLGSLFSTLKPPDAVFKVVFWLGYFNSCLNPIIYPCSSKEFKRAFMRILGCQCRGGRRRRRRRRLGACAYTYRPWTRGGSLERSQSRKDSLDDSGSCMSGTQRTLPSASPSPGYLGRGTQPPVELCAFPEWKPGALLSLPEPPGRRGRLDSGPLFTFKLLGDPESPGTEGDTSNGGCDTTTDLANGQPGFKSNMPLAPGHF
T1 sequence (P23944 whole entry): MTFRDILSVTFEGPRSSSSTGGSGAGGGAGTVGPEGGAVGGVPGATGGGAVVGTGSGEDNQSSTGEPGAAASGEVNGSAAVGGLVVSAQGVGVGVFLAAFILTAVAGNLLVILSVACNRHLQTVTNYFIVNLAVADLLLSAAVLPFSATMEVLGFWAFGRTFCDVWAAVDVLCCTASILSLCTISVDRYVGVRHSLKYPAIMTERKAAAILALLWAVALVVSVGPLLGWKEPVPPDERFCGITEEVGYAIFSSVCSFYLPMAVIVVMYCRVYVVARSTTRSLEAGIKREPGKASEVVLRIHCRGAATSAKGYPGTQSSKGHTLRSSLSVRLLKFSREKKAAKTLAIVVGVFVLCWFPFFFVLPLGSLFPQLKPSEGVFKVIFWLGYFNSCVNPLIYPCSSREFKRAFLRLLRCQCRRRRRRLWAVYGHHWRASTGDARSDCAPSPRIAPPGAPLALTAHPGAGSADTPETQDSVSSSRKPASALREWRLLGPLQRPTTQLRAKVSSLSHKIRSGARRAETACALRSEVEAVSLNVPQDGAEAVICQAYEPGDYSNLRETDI
T1 sequence (P43140 whole entry): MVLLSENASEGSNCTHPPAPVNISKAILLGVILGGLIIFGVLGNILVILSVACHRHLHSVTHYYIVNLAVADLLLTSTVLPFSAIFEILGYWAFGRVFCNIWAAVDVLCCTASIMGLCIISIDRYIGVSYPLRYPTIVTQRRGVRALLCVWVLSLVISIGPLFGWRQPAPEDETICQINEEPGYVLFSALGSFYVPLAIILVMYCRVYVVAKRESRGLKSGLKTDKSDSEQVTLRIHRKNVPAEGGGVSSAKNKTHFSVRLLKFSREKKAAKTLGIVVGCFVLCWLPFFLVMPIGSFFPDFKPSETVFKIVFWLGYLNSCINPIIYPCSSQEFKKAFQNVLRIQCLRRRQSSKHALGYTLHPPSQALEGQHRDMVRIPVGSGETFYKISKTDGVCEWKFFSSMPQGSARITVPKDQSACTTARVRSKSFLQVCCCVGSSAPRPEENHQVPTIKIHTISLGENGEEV
As to the kind of experiment: Antagonist activity at alpha1 adrenergic receptor in Sprague-Dawley rat anococcygeus smooth muscle assessed as inhibition of phenylepinephrine-induced muscle contraction treated 20 mins before phenylepinephrine challenge. In kind it is functional. The method in brief: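 Male Sprague–Dawley rats (300–350 g) killed by cervical dislocation. Anococcygeus muscle mounted in a 20 mL bath of Krebs solution (pH 7.4), 37 °C, gassed with 5% CO₂/95% O₂. Resting tension 1.0 g. Equilibrated 1 h with Krebs renewal every 20 min. Cocaine, hydrocortisone and propranolol then added. pA₂ read out.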

Experiment [3] concerns Rattus norvegicus. As to the kind of experiment: Antihypertensive activity in Sprague-Dawley rat assessed as change in diastolic arterial pressure at 5 mg/kg, iv.
The test system of experiment [4] is Rattus norvegicus. As to the kind of experiment: Antihypertensive activity in Sprague-Dawley rat assessed as change in mean arterial pressure at 5 mg/kg, iv.
Experiment [5] concerns Rattus norvegicus. As to the kind of experiment: Antihypertensive activity in Sprague-Dawley rat assessed as time duration of hypotensive response at 5 mg/kg, iv.
Experiment [6] deals with Rattus norvegicus. As to the kind of experiment: Antihypertensive activity in Sprague-Dawley rat assessed as change in systolic arterial pressure at 5 mg/kg, iv.

For the compound `COc1ccc(CCNC(C)COc2c(C)cc(C#N)cc2C)cc1O.Cl` (configuration not stated), the Activity with Rattus norvegicus [1] is reported as -6.4%; in the experiment with Rattus norvegicus [3], -14.2%; with Rattus norvegicus [4], -11%; in the experiment with Rattus norvegicus [6] it was -8.2%. For the same compound, the pA2 (commonly the negative logarithm of the molar antagonist concentration that doubles the agonist concentration needed for the same response) in experiment [2] is 5.61. In the experiment with Rattus norvegicus [5], the Time was found to be 4 min.
As for `COc1cc(CCNC(C)COc2c(C)cc(Cl)cc2C)ccc1O.Cl` (configuration not stated), the Activity is on record as -6.6% with Rattus norvegicus [1], -25.1% with Rattus norvegicus [3], -20.2% in the experiment on Rattus norvegicus [4] and -12.1% in the experiment on Rattus norvegicus [6]. For the same compound, the pA2 in experiment [2] stood at 8.6. In the experiment with Rattus norvegicus [5], the Time was found to be 61 min.
As for `COc1ccc(CCNC(C)COc2c(C)cc(Cl)cc2C)cc1OC.Cl` (configuration not stated), the Activity in the experiment on Rattus norvegicus [1] is -8.78%; in the experiment with Rattus norvegicus [3], -18.5%; with Rattus norvegicus [4], -15.9%; with Rattus norvegicus [6] it was -13.3%. The pA2 in experiment [2] is given as 8.18. For the same compound, the Time with Rattus norvegicus [5] is listed as 34 min.
As to `COc1ccc(CCNC(C)COc2c(C)cc(Br)cc2C)cc1OC.Cl` (configuration not stated), the Activity in the experiment on Rattus norvegicus [1] is -8.3%; in the experiment with Rattus norvegicus [3] it was -7.8%; in the experiment on Rattus norvegicus [4] it was -8.5%; with Rattus norvegicus [6], -9.2%. Further, in experiment [2], the pA2 came to 6.93. The Time with Rattus norvegicus [5] is 12 min.
Turning to `COc1cc(CCNC(C)COc2c(C)cc(Br)cc2C)ccc1O.Cl` (configuration not stated), the Activity with Rattus norvegicus [1] was -1.7%; with Rattus norvegicus [3] it was -19.1%; in the experiment with Rattus norvegicus [4], -15.5%; in the experiment with Rattus norvegicus [6] it was -7.6%. In addition, the pA2 in experiment [2] was determined as 9.94. In addition, the Time in the experiment on Rattus norvegicus [5] is recorded as 23 min.
In the case of `COc1ccc(CCNC(C)COc2c(C)cc(Br)cc2C)cc1O.Cl` (configuration not stated), the Activity in the experiment on Rattus norvegicus [1] is given as -2.3%; in the experiment on Rattus norvegicus [3], -12.8%; in the experiment on Rattus norvegicus [4], -7.5%; with Rattus norvegicus [6], -3.5%. Also, in experiment [2], the pA2 is 7.02. In addition, the Time in the experiment on Rattus norvegicus [5] turned out to be 4 min.
Take `COc1ccc(CCNC(C)COc2c(C)ccc(C)c2C)cc1OC.Cl` (configuration not stated): the Activity in the experiment with Rattus norvegicus [1] is -16.6%; in the experiment with Rattus norvegicus [3], -34.2%; with Rattus norvegicus [4] it was -27.1%; in the experiment with Rattus norvegicus [6] it was -17.4%. Further, the pA2 in experiment [2] is given as 7.71. Moreover, the Time with Rattus norvegicus [5] is 57 min.
As for `COc1cc(CCNC(C)COc2c(C)ccc(C)c2C)ccc1O.Cl` (configuration not stated), the Activity is given as -0.96% with Rattus norvegicus [1], -20.5% in the experiment on Rattus norvegicus [3], -14.6% with Rattus norvegicus [4] and -7.9% with Rattus norvegicus [6]. The pA2 in experiment [2] is recorded as 8.02. Also, the Time with Rattus norvegicus [5] stood at 80 min.
For `COc1cc(CCNC(C)COc2c(C)cc(C)cc2C)ccc1O.Cl` (configuration not stated), the Activity with Rattus norvegicus [1] was -23.52%; with Rattus norvegicus [3] it was -48.99%; in the experiment on Rattus norvegicus [4], -45.92%; in the experiment on Rattus norvegicus [6], -36.45%. The pA2 in experiment [2] is listed as 8.86. Also, in the experiment with Rattus norvegicus [5], the Time is given as 205 min.
Take `COc1ccc(CCNC(C)COc2c(C)cc(C)cc2C)cc1OC.Cl` (configuration not stated): the Activity in the experiment on Rattus norvegicus [1] is given as -16.3%; with Rattus norvegicus [3] it was -28.23%; with Rattus norvegicus [4] it was -27.86%; in the experiment with Rattus norvegicus [6], -19.03%. The pA2 in experiment [2] is recorded as 7.25. Further, in the experiment with Rattus norvegicus [5], the Time was 33 min.
For the compound `COc1cc(CCNC(C)COc2c(C)cc(C#N)cc2C)ccc1O.Cl` (configuration not stated), the Activity with Rattus norvegicus [1] is -2.33%; in the experiment with Rattus norvegicus [3], -29.61%; in the experiment on Rattus norvegicus [4], -24.9%; in the experiment on Rattus norvegicus [6], -17.3%. For the same compound, the pA2 in experiment [2] worked out at 6.65. For the same compound, the Time in the experiment with Rattus norvegicus [5] turned out to be 6 min.
On to `COc1ccc(CCNC(C)COc2c(C)cccc2C)cc1OC.Cl` (configuration not stated), for which the Activity is recorded as -16.04% in the experiment on Rattus norvegicus [1], -26% in the experiment on Rattus norvegicus [3], -30.4% with Rattus norvegicus [4] and -19.79% with Rattus norvegicus [6]. In addition, the pA2 in experiment [2] turned out to be 8.07. In the experiment with Rattus norvegicus [5], the Time is given as 120 min.
